Laboratory results as given in publication PMC5901721 (Cancer research, 2018).

Key:
MRCKα [1] = assay: MRCKα pS1003 western blot in HEK293 cells expressing FLAG-MRCKα; format: cell-based, human; details: 2 hours
Procedure, shortened: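 HEK293 cells were transfected with 10 μg pEF-FLAG-MRCKα using a lipid reagent. After 48 h, they were treated 2 h with DMSO, 3 μM or 1 μM test compound. Cells were washed in PBS and lysed in 1% SDS, 50 mM Tris-HCl pH 7.4. Lysates were shredded and analysed by SDS-PAGE and western blot for MRCKα pS1003.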

[2] = system: MLC2 phosphorylation in SCC12 cells; details: cited from earlier work
SCC12 cells [3] = details: cited from earlier work
SCC12 cells [4] = assay: Phalloidin F-actin immunofluorescence; format: cell-based, human; details: SCC12, 1 µM
Procedure, shortened: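 SCC12 cells on glass coverslips were grown overnight, then given medium with 1 μM test compound or DMSO. Cells were fixed in 4% paraformaldehyde/PBS for 15 min and permeabilised with 0.5% Triton X-100 for 5 min. F-actin was stained with Alexa 488 phalloidin, mounted with DAPI and imaged by confocal microscopy.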

SCC12 cells [5] = assay: Random migration; format: cell-based, human; details: SCC12, 0.4 μM, 6 hours
Procedure, shortened: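 SCC12 cells were plated at 2×10⁴ per well of an image-lock 96-well plate. After 24 h, medium was changed to DMSO or 0.4 μM test compound. Individual cells were tracked over 6 h to give accumulated distance, Euclidean distance, velocity and directionality. Data are mean ± SEM of 120 cells; two-tailed unpaired t-tests.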

MRCKα pS1003 [6] = assay: MRCKα pS1003 immunohistochemistry in DMBA/TPA treated skin and papillomas; format: in vivo, mouse; details: DMBA/TPA mice, topical 25 μg 5 times per week
Procedure, shortened: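 Skin sections from DMBA/TPA mice dosed topically with 25 μg test compound in 80% DMSO or vehicle were stained for MRCKα pS1003. Normal skin and papilloma areas were selected, cells auto-detected and cytoplasmic intensity measured. Histoscore = %low×100 + %medium×200 + %high×300. Data are mean ± SD from 19 mice per group; two-tailed unpaired t-tests.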

PKCα = assay: Kinase selectivity profiling, 115 kinase panel; format: biochemical; details: 1 µM compound
DMPK [7] = target: T1, DMPK (Homo sapiens, UniProt Q09013); assay: Competitive LanthaScreen Eu TR-FRET kinase binding assay; details: read-out: Kd DMPK; displacement of fluorescent tracer; Cheng-Prusoff equation
T1 sequence (Q09013 1-629): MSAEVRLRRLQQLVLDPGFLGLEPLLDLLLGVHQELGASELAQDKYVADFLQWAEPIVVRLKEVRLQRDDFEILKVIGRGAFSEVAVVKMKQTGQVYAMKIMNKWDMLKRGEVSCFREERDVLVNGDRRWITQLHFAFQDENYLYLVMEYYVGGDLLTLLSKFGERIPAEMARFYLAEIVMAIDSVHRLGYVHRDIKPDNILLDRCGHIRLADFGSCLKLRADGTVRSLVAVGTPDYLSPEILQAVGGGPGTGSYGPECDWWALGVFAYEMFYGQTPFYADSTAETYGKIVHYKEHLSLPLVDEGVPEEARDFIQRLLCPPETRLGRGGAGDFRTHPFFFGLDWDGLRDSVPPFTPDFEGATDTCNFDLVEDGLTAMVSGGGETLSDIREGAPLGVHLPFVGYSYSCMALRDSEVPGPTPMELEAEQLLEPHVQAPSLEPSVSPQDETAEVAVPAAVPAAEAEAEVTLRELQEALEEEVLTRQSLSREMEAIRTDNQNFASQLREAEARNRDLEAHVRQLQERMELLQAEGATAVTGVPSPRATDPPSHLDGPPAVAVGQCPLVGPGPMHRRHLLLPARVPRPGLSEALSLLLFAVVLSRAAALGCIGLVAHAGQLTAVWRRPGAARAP

MRCKβ [8] = assay: Out-sourced dose-response kinase assays; format: biochemical; details: Cheng-Prusoff equation
SCC12 cells [9] = assay: SCC12 organotypic invasion assay; format: cell-based, human; details: SCC12, 0.4 μM, relative to DMSO vehicle
MRCKβ [10] = assay: In-house kinase assay Ki compared with out-sourced values; format: biochemical
SCC12 cells [11] = assay: Operetta high content morphology analysis; format: cell-based, human; details: 2 hours
Procedure, shortened: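 SCC12 cells were seeded at 1.5×10⁴ per 96-well and grown 24 h, then treated 2 h with DMSO or a dose range of test compound. Fixation was 4% PFA for 15 min, permeabilisation 0.5% Triton X-100 for 15 min, blocking 1% BSA for 30 min. Staining used phalloidin, DAPI and a whole-cell stain, followed by automated high-content imaging and morphology analysis.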

ROCK2 = assay: Kinase selectivity profiling, 115 kinase panel; format: biochemical; details: 1 µM compound; apparent Km for ATP
TSSK1 (STK22D) = assay: Kinase selectivity profiling, 115 kinase panel; format: biochemical; details: 1 µM compound
MRCKβ [12] = format: cell-based, human; details: MDA MB 231 cells, inducible kinase domains, 60 minutes
Procedure, shortened: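 MDA MB 231 cells with doxycycline-inducible MRCKβ, ROCK1 or ROCK2 kinase domains were plated at 1.1×10⁵/well. After 24 h, 1 µg/ml doxycycline was given for 18 h, then test compound for 60 min. Lysis was in 50 mM Tris-HCl pH 7.4, 0.5% SDS with phosphatase inhibitors. pMLC2 was measured by quantitative western blot; mean ± SEM of 3-4 independent replicates.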

skin papillomas = assay: DMBA/TPA two-stage chemical carcinogenesis model of SCC; format: in vivo, mouse; details: topical 25 μg 5 times per week for 14 weeks
Procedure, shortened: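 40 FVB mice received topical DMBA 25 μg in acetone on day 1. From day 5 they received TPA 4.7 μg in acetone three times weekly. From day 5, groups of 20 also got test compound 25 μg in 50 μL 80% DMSO or vehicle, 5 times/week for 14 weeks. Tumour size and number were recorded weekly, blinded. Culling was at 12 mm papilloma diameter. Data are mean ± SD, 20 mice.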

MRCKα pS1003 [13] = assay: MRCKα pS1003 staining of mouse skin after topical treatment; format: in vivo; details: FVB mouse, topical 4 X 25 µg over 2 days
Procedure, shortened: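 FVB mice (5 per group) received topical 25 μg test compound in 50 μL 80% (v/v) DMSO, or 50 μL vehicle. Four applications were given over 2 days. Mice were culled 2 h after the final treatment, and skin was taken for MRCKα pS1003 staining.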

[14] = system: MLC2 phosphorylation in SCC12 cells; assay: MLC2 phosphorylation in SCC12 cells; format: cell-based, human
Procedure, shortened: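 SCC12 cells were plated at 5×10⁵ per well of a 6-well plate. After 24 h, they were treated 2 h with DMSO or a dose range of test compound. Cells were washed in PBS, lysed in 1% SDS, 50 mM Tris-HCl pH 7.4, shredded, and analysed by SDS-PAGE western blotting for MLC2 phosphorylation.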

757 cancer cell lines = assay: Cancer cell line screen; format: cell-based, human; details: 72 hours, up to 10 µM, p<0.05
Procedure, shortened: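 757 human cancer cell lines spanning 45 cancer types were seeded in 1536-well plates and exposed to a 7-point, half-log dilution series of test compound with a top concentration of 10 μM.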

CDK9/Cyclin K = assay: Kinase selectivity profiling, 115 kinase panel; format: biochemical; details: 1 µM compound
CDK9/Cyclin T1 = assay: Kinase selectivity profiling, 115 kinase panel; format: biochemical; details: 1 µM compound
DMPK [15] = target: T1, DMPK; assay: Kinase selectivity profiling, 115 kinase panel; format: binding; details: 1 µM compound
CDK2/Cyclin A = assay: Kinase selectivity profiling, 115 kinase panel; format: biochemical; details: 1 µM compound
MRCKα [16] = assay: In vitro MRCKα autophosphorylation and MLC2 phosphorylation assay; format: biochemical; details: dephosphorylated immunoprecipitated FLAG-MRCKα
Procedure, shortened: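 FLAG-MRCKα (wild type, K106M or S1003A) was expressed in HEK293 for 2 days and immunoprecipitated on beads. They were incubated with lysate of IPTG-induced bacteria expressing MLC2, with western blot read-out.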

[17] = Skin and blood concentrations after topical application to FVB mice; format: in vivo; details: FVB mouse
Procedure, shortened: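 FVB mice received topical test compound in 80% (v/v) DMSO under several regimens: once at 10 μg or 25 μg; 4 × 25 μg over 2 days; or 8 × 25 μg (4 days on, 2 off, 4 on), with vehicle controls. Mice were culled 2, 4, 8 or 24 h after the final dose. Skin and blood concentrations were measured by a contract laboratory; mean ± SD from 3 mice per condition.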

SCC12 cells [18] = assay: SCC12 cell viability; format: cell-based, human; details: 24 hour treatment
ROCK1 = assay: Kinase selectivity profiling, 115 kinase panel; format: biochemical; details: 1 µM compound; apparent Km for ATP
[19] = Skin and blood concentrations at DMBA/TPA experimental endpoint; format: in vivo, mouse; details: DMBA/TPA mice, topical 25 μg 5 times per week
Procedure, shortened: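 DMBA/TPA-initiated and promoted FVB mice were dosed topically with test compound 25 μg in 50 μL 80% (v/v) DMSO, 5 times per week. Skin and blood compound concentrations were measured by a contract laboratory at study end.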

PKCγ = assay: Kinase selectivity profiling, 115 kinase panel; format: biochemical; details: 1 µM compound; apparent Km for ATP
[20] = topical 25 µg twice per day for 2 days

Compound: O=C(Nc1cn[nH]c1-c1ccccn1)c1nn(C2CCNCC2)cc1Cl [BDP5290]
- pS1003 immunoreactivity (MRCKα [1]; 3 µM): blocked
- MLC phosphorylation [2]: reduced MLC phosphorylation
- SCC12 organotypic invasion (SCC12 cells [3]): inhibited SCC12 organotypic invasion

Compound: c1cc(-c2c[nH]c3nccc(N4CCC[C@@]5(CCCCN5)C4)c23)ncn1 [BDP9066]
- bundling of filamentous actin at cortical and cytoplasmic regions (SCC12 cells [4]): reduced
- directionality of cell motility (SCC12 cells [5]): No differences
- reduction of accumulated distance travelled (SCC12 cells [5]): 21%
- reduction of mean Euclidean distance travelled (SCC12 cells [5]): 18%
- reduction of mean cell velocity (SCC12 cells [5]): 21%
- MRCKα pS1003 histoscores in papillomas (MRCKα pS1003 [6]): reduced
- MRCKα pS1003 histoscores in the treated skin area (MRCKα pS1003 [6]): reduced
- MRCKα pS1003 immunohistochemistry staining (MRCKα pS1003 [6]): significant decreases
- inhibition of PKCα (PKCα): > 75%
- Kd (DMPK [7]): 0.98 nM
- minimum fold-selectivity for MRCKβ against all kinases tested (calculated Ki) (MRCKβ [8]): 27 times
- decrease in the percentage of invading cells (SCC12 cells [9]): 50%
- pS1003 immunoreactivity (MRCKα [1]; 1 µM): blocked
- affinity (MRCKβ Ki determined in-house) higher than the DMPK Kd (MRCKβ [10]): 42 fold
- proportion of irregularly shaped cells (SCC12 cells [11]; SCC12, 0.5 μM): increased
- proportion of regularly shaped cells (SCC12 cells [11]; SCC12, 0.5 μM): reduced proportions
- 2D cell area (SCC12 cells [11]; SCC12, dose range): increased
- cell roundness (SCC12 cells [11]; SCC12, dose range): decreased
- proportion of elongated cells (SCC12 cells [11]; SCC12, varying concentrations): did not vary
- inhibition of ROCK2 (ROCK2): > 75%
- inhibition of TSSK1 (STK22D) (TSSK1 (STK22D)): > 75%
- selectivity of pMLC2 inhibition for MRCKβ relative to ROCK1 or ROCK2 (MRCKβ [12]): > 100 times
- average papilloma volume per mouse vs DMSO (skin papillomas): significantly reduced
- total papilloma numbers per mouse vs DMSO (skin papillomas): not different
- total tumor volume per mouse vs DMSO (skin papillomas): significantly reduced
- epidermal MRCKα pS1003 positive staining (MRCKα pS1003 [13]): significantly reduced
- increase in cellular potency relative to BDP5290 ([14]; SCC12 cells pMLC2): 5 fold
- EC50 ([14]; read-out: EC50 inhibition of MLC2 phosphorylation, SCC12 cells, 2 hours): 64 nM
- number of cancer types significantly resistant relative to all cancer cell lines (757 cancer cell lines): 4
- number of cancer types significantly sensitive relative to all cancer cell lines (757 cancer cell lines): 8
- inhibition of CDK9/Cyclin K (CDK9/Cyclin K): > 75%
- inhibition of CDK9/Cyclin T1 (CDK9/Cyclin T1): > 75%
- inhibition of DMPK (DMPK [15]): > 75%
- inhibition of CDK2/Cyclin A (CDK2/Cyclin A): > 75%
- MRCKα S1003 autophosphorylation in vitro (MRCKα [16]): blocked
- recombinant MLC2 phosphorylation by MRCKα in vitro (MRCKα [16]): blocked
- higher concentration in skin, repeated 25 μg doses relative to single 10 μg dose ([17]; topical): 2.8 fold
- mean concentration in blood [17, 20]: 40 nM
- mean concentration in skin [17, 20]: 26000 nM
- level in blood after 24 hours ([17]; topical, single 25 μg or 8 X 25 μg): undetectable
- concentration in skin 24 hours after final dosing ([17]; topical, single 25 μg or 8 X 25 μg (either regimen)): over 16 μM
- SCC12 cell viability (SCC12 cells [18]; all concentrations up to 0.5 µM): unaffected
- decrease in viability (SCC12 cells [18]; SCC12 cells, 1 μM): 25%
- inhibition of ROCK1 (ROCK1): > 75%
- compound in blood at experimental endpoint [19]: undetectable
- mean concentration in skin at experimental endpoint [19]: > 1000 nM

Compound: c1csc(-c2c[nH]c3nccc(N4CCC[C@@]5(CCCCN5)C4)c23)n1 [BDP8900]
- Kd (DMPK [7]): 0.8 nM
- minimum fold-selectivity for MRCKβ against all kinases tested (calculated Ki) (MRCKβ [8]): 43 times
- affinity (MRCKβ Ki determined in-house) higher than the DMPK Kd (MRCKβ [10]): 33 fold
- selectivity of pMLC2 inhibition for MRCKβ relative to ROCK1 or ROCK2 (MRCKβ [12]): > 562 times
- number of cancer types significantly resistant relative to all cancer cell lines (757 cancer cell lines): 6
- number of cancer types significantly sensitive relative to all cancer cell lines (757 cancer cell lines): 10
- inhibition of DMPK (DMPK [15]): > 75%
- inhibition of PKCγ (PKCγ): > 75%
